The term IC50 denotes the concentration at which inhibition is half-maximal. A high value points to weaker potency. As usually defined, the Ki is the dissociation constant of the complex between target and ligand, obtained from inhibition or displacement.

The structures appear in SMILES notation.

T1 sequence (P0CS83 whole entry): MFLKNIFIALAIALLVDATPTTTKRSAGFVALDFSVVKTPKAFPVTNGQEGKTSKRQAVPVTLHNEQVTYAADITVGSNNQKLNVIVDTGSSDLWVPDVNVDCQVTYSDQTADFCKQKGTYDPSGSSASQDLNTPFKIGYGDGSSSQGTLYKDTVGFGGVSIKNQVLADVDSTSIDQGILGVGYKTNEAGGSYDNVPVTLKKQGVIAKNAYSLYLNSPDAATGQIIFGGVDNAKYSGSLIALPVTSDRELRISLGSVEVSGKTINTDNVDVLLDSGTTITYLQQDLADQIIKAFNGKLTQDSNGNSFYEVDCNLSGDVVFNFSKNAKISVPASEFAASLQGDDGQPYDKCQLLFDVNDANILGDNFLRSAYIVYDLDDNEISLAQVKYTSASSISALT

For one assay, the target named is T1, Secreted aspartic protease 2 (Candida albicans, UniProt P0CS83). The experiment in a line: Inhibition of candida albicans SAP2 using 0.05% BSA as substrate by spectrophotometric analysis. In outline:
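SAP2 incubated with inhibitor in 0.05% (w/v) BSA substrate, 50 mM sodium citrate pH 3.2, for 30 min at 37 °C. Stopped with 10% (w/v) TCA, held on ice 30 min, centrifuged 3000 g 10 min. Supernatant A280 read against 0.05% BSA in citrate blank. ΔOD per min taken at six inhibitor concentrations, including 5, 1 and 0.1 nM. Pepstatin A run at matching concentrations.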
As for `CC(C)C[C@H](CO)NC(=O)C1O[C@H]2CN(Cc3ccccc3)C(=O)[C@@H]1O2` (stereo partly drawn), the IC50 is > 10000 nM. On the same count and under the same terms, the figure for `O=C([C@H]1O[C@@H]2CN(Cc3ccccc3)C(=O)[C@H]1O2)N1CCCCC1` is 980 nM; for `CC(C)CC(=O)N[C@H](C(=O)N[C@H](C(=O)N[C@@H](CC(C)C)[C@@H](O)CC(=O)N[C@@H](C)C(=O)N[C@@H](CC(C)C)[C@@H](O)CC(=O)O)C(C)C)C(C)C` [PEPSTATIN] it is 90 nM; for `COC(=O)[C@H](CC(C)C)N1C[C@H]2O[C@H](C(=O)N3CCCCC3)[C@H](O2)C1=O` it is > 10000 nM.

With `CC(C)C[C@H](CO)NC(=O)C1O[C@@H]2CN(Cc3ccccc3)C(=O)[C@H]1O2` (stereo partly drawn), the IC50 is > 10000 nM. Same read-out and setting: the figure for `COC(=O)[C@@H](CC(C)C)N1C[C@@H]2O[C@@H](C(=O)N3CCCCC3)[C@@H](O2)C1=O` is 890 nM; for `CC(C)C[C@@H](CO)NC(=O)C1O[C@H]2CN(Cc3ccccc3)C(=O)[C@@H]1O2` (stereo partly drawn) it is 550 nM; for `O=C([C@@H]1O[C@H]2CN(Cc3ccccc3)C(=O)[C@@H]1O2)N1CCCCC1` it is 30 nM. The same measure, in the same setting: the figure for `COC(=O)[C@@H](CC(C)C)N1C[C@H]2O[C@H](C(=O)N3CCCCC3)[C@H](O2)C1=O` is 740 nM; for `CC(C)C[C@@H](CO)NC(=O)C1O[C@@H]2CN(Cc3ccccc3)C(=O)[C@H]1O2` (stereo partly drawn) it is 1100 nM. On the same count and under the same terms, the figure for `COC(=O)[C@H](CC(C)C)N1C[C@@H]2O[C@@H](C(=O)N3CCCCC3)[C@@H](O2)C1=O` is 900 nM.

The target in a further assay is Secreted aspartic protease 2 (Candida albicans) (UniProt P0CS83). Briefly: Ratio of pepstatin A IC50 to compound IC50 for candida albicans SAP2 by spectrophotometric analysis. The procedure, abridged: (§1)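 SAP2 protease (1 µg/mL solution) incubated with inhibitor in 0.05% (w/v) BSA, 50 mM sodium citrate pH 3.2, 30 min at 37 °C. Reaction stopped with 10% TCA, kept on ice 30 min, then centrifuged. Supernatant A280 read against a BSA-in-citrate blank. ΔOD per minute measured at inhibitor levels of 5, 1 and 0.1 µM and 5, 1 and 0.1 nM. Pepstatin A run as reference at the same concentrations.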
Secreted aspartic protease 2 (Candida albicans), sequence (P0CS83 57-398 limits assumed): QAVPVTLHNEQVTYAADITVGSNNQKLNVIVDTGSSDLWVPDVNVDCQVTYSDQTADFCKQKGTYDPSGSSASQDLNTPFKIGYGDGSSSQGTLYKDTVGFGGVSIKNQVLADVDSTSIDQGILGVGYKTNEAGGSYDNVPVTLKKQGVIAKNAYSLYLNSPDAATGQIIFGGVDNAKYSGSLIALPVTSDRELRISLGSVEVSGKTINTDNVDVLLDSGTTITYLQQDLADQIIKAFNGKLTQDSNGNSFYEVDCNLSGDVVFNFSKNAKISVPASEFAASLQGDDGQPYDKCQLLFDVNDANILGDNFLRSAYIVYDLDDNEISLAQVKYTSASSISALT
As for `O=C([C@@H]1O[C@H]2CN(Cc3ccccc3)C(=O)[C@@H]1O2)N1CCCCC1`, the Ratio IC50 was 3.

The next assay has as its target T1, Secreted aspartic protease 2. Briefly: Inhibition of candida albicans SAP2. In outline:
as §1
Consider `CCCCNC(=O)[C@H](C[C@H](O)[C@H](CC1CCCCC1)NC(=O)[C@H](CCCC)N1CCN(C(=O)N2CCN(C)CC2)[C@H](Cc2ccccc2)C1=O)C(C)C`, for which the affinity, expressed as Ki, was 12 nM.
